Laboratory results reported in ChEMBL document CHEMBL5108077, “Discovery of N-β-l-Fucosyl Amides as High-Affinity Ligands for the Pseudomonas aeruginosa Lectin LecB” (J Med Chem, 2022).

Legend:
[1] = test system: Pseudomonas aeruginosa; test: Binding affinity to Pseudomonas aeruginosa PA-IIL assessed as change in enthalpy by isothermal titration calorimetry
In short: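 Recombinant PAO1 LecB expressed in E. coli BL21(DE3), in TBS/Ca²⁺ pH 7.4. Ligand (500–1500 μM) titrated into 100 μM LecB at 25 °C with stirring: 19–39 injections, 240 s apart. First injection discarded. One-site binding model fit. Means from three independent titrations.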

[2] = test system: Pseudomonas aeruginosa; test: Binding affinity to Pseudomonas aeruginosa PA-IIL assessed as change in entropy by isothermal titration calorimetry

## C[C@@H]1O[C@H](O)[C@@H](O)[C@H](O)[C@@H]1O
[1]
  deltaH: -31.2 kJ/mol
[2]
  TdeltaS: 0.3 kJ/mol
